Source: ChEMBL document CHEMBL4513216, “Probing the Open Global Health Chemical Diversity Library for Multistage-Active Starting Points for Next-Generation Antimalarials” (ACS Infect Dis, 2020)

Test: Toxicity liver stage against HepG2, at 10uM
Assay type: cell-based
Parameters: test concentration 10 uM, cell line HepG2-A16-CD81EGFP
Conditions: human, HepG2-A16-CD81EGFP cells; read-out: INHIBITION
In short: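 Uninfected HepG2-A16-CD81EGFP cells, 3 × 10^3 per well, 1536-well, plated on prespotted compound at 10 μM final, parasite-free screening media added to match infected plates; puromycin 10 μM positive, DMSO 0.5% negative; run in parallel with 48 h PbLuc assay at 37 °C, 5% CO2; viability by CellTiter-Glo luminescence, normalized to controls.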

Row | Structure (SMILES) | cytotoxicity at 10 µM [%]
1 | CCN(C(=O)Cc1ccc(NCc2ncc[nH]2)cc1)c1ccccc1 | 6.43
2 | CC(C)c1cc(NC(=O)CN2CCCC2c2noc(C(C)C)n2)on1 (stereo not given) | -3.84
3 | CC(C)(C)N1CC(C(=O)NCc2noc(Cc3ccccc3)n2)CC1=O (stereo not given) | 0.824
4 | Cc1ncsc1CN1C[C@@H]2COC[C@]2(CNC(=O)c2ccccc2)C1 | -2.39
5 | O=C(NC(CC(F)(F)F)c1ccc(Cl)cc1)c1nc(=O)[nH][nH]1 (stereo not given) | -5.11
6 | Cc1nn2c(N3CCCC(C#N)C3)cc(-c3ccccc3)nc2c1C (stereo not given) | -0.828
7 | CCc1cc(CN(Cc2cccnc2)C2CN3CCC2CC3)on1 (stereo not given) | 2.09
8 | O=S(=O)(NCC1(c2cccs2)CCCC1)c1cccnc1 | -2.56
9 | O=C(CNC1(c2ccc(Cl)cc2)CCOCC1)NC1CCCC1 | 2.32
10 | CC(C)n1cc(CN2CCCN(C(=O)C3CCOC3)CC2)cn1 (stereo not given) | -8.45
11 | Cc1c(Cl)cccc1NC(=O)c1nc[nH]n1 | -7.93
12 | COCC(=O)N1CCC2(CCCN(Cc3ccc(Cl)cc3)CC2)CC1 | -0.153
13 | c1cnc(N2CC3(CCN(C4CCOCC4)CC3)c3ccccc32)nc1 | -6.32
14 | Cn1c(C2CC2)nc2c1CCN(CC(=O)NC1CCCCNC1=O)C2 (stereo not given) | 3.73
15 | CS(=O)(=O)N1CCOCC2(CN(Cc3nccs3)CCO2)C1 (stereo not given) | 7.49
16 | O=C(Nc1ccc2c(c1)C(=O)NC2)c1ccc(S(=O)(=O)C(F)(F)F)cc1 | 36.9
17 | Cc1cccc(-c2ccc(C(=O)NCC3CCOC3)c(=O)[nH]2)c1 (stereo not given) | -9.66
18 | O=C(NCc1ccccn1)c1cnc(C2CCCN2)cn1 (stereo not given) | 3.62
19 | COc1ccc(C2SCC(=O)Nc3n[nH]cc32)c(OC)c1OC (stereo not given) | 4.68
20 | COc1ccc(C2=NOC(C(=O)N3CCCc4ccccc43)C2)cc1 (stereo not given) | 0.863
21 | Cn1cnnc1CN1CCC2(CCC(=O)N(Cc3ccccc3)C2)CC1 | 7.8
22 | COc1cc(C(C)=O)ccc1OCCNCc1ccco1 | -5.05
23 | Cc1nc(CN2CCC3(CC2)CCN(C(=O)c2cscn2)C3)cs1 | -71.9
24 | Cc1c[nH]nc1C1CCCN1Cc1nccn1C (stereo not given) | -3.34
25 | Cc1cc(C)n(C2CN(C(=O)Cn3c(C)cc(=O)c4ccccc43)C2)n1 | -5.56
26 | CC(C)N1C[C@@H]2OCC(=O)N(Cc3ccccc3)[C@@H]2C1 | 10.5
27 | O=C(N1CCOCC1)n1cnc2ccccc21 | -3.11

Row | Structure (SMILES) | cytotoxicity at 10 µM [%]
28 | CN(CCCc1cc(-c2ccccc2)no1)S(C)(=O)=O | -14.4
29 | Cc1cc(C2CCCCN2C(=O)c2cccn2C)nc2nccn12 (stereo not given) | -17.6
30 | O=C(c1ncccn1)N1C[C@H]2CCC[C@@]2(COCc2ccncc2)C1 | -3.08
31 | c1ccc(CO[C@H]2CC[C@H]3[C@H]2OCCN3Cc2nccs2)nc1 | 5.83
32 | CCCNC(=O)NC(=O)CNC(C)(C)c1ccc2c(c1)OCO2 | -12.7
33 | O=C(C[C@@H]1COC[C@H]2CN(Cc3cccnc3)C[C@@H]12)NCC1CC1 | 0.752
34 | CC(C)Cn1ncc2cc(C(=O)N(C)CCc3ccccc3)cnc21 | -3.42
35 | CN(C)C(=O)C(C)(C)c1ccc2c(c1)OCCO2 | -1.52
36 | CCC(=O)N1CCC[C@]2(C(=O)N(C)C)CN(c3ccccn3)C[C@@H]2C1 | 11.5
37 | CCc1[nH]ncc1C(=O)N1CCCC(n2nc(C)cc2C)C1 (stereo not given) | -15.6
38 | CCN(CC)C(=O)[C@@H]1C[C@H](NC(=O)c2ccn(C(C)(C)C)c2)CN1C | -19.3
39 | COc1ccc(OC)c(NC(=O)N2CCCC2c2ccco2)c1 (stereo not given) | -6.57
40 | Cc1cc(OCC(=O)N2CCCC2c2noc(C)n2)no1 (stereo not given) | -11.1
41 | C=C(C)COc1ccccc1NC(=O)NC1CCOCC1 | 4.67
42 | COCC(O)CN1CCC(NC(=O)c2cccc(C)c2)CC1 (stereo not given) | 1.44
43 | CSc1ccsc1C(=O)NCCNC(=O)C1CC1 | 1.93
44 | CCN(Cc1noc(C2CCC2)n1)C(=O)CCc1cc2n(n1)CCNC2 | 10.5
45 | O=C(c1ccoc1)N1CCCn2cnc(COCC3CC3)c2C1 | 2.47
46 | CC1c2ncc(COCC3CC3)n2CCN1C(=O)c1ccnnc1 (stereo not given) | 4.66
47 | CCn1c(CC2CCN(S(=O)(=O)c3cccc(C)c3)CC2)nn(C)c1=O | 2.01
48 | CCN1CCC2(CC1)CN(C(C)=O)c1ccc(C)cc12 | 3.98
49 | O=C(NCC1CC1)Nc1cccc(N2CCN(CC3CC3)CC2)c1 | -13.3
50 | O=C(NC[C@]12COC[C@H]1CN(CC1CCOCC1)C2)c1ccccc1 | -5.15
51 | CN(C)C(=O)N1CCN(Cc2cnc(-c3ccsc3)s2)CC1 | 2.03
52 | N[C@@H]1CC[C@H](C(=O)NCCc2nc(-c3ccccc3)cs2)C1 | -11.3
53 | Cc1cc(F)ccc1N1CCCC(NS(=O)(=O)CCCF)C1=O (stereo not given) | -3.14
54 | CC(C)NC1CCc2c(ccc(=O)n2CC2CC2)C1 (stereo not given) | -76.5

Row | Structure (SMILES) | cytotoxicity at 10 µM [%]
55 | CC(C)(O)CN1CCN(C(=O)c2cccn2Cc2ccccc2)CC1 | -3.88
56 | Cc1cc(C(=O)N2CCc3ncnc(N4CCSCC4)c3CC2)[nH]n1 | -6.98
57 | O=S(=O)(NCCn1ccc(-c2ccccn2)n1)C1CCCCC1 | 8.63
58 | CN(C)CCN1C(=O)CCC12CCCN(C(=O)c1cccnc1)CC2 (stereo not given) | -6.78
59 | O=C(NC1CC1)N1CCOCC2(CCN(Cc3cccs3)C2)C1 (stereo not given) | -2.6
60 | CN(C)C(=O)NC1COC2(CCN(C(=O)Nc3ccccc3)CC2)C1 (stereo not given) | 0.179
61 | Cn1cc(NC(=O)N2CCC(Cc3ccccc3)CC2)ccc1=O | 1.07
62 | Cc1cc(C(F)(F)F)nc(N(C)Cc2c(C)noc2C)n1 | -13.2
63 | Cc1nc(C)n(C2CCCN(C(=O)c3csc(C)n3)C2)n1 (stereo not given) | -18.7
64 | CC(C)COc1cncc(N2CCCN(CC(F)(F)F)CC2)n1 | 4.29
65 | COCC(=O)N1CCC(C(=O)N(C)C(C)c2ccon2)CC1 (stereo not given) | 1.28
66 | CCNC(=O)[C@@H]1C[C@@H](NC(=O)c2cccn2C)CN1CCCSC | -122
67 | CCCn1nccc1C(=O)N1CCCN(CCCc2ccccc2)CC1 | -2.06
68 | CCCc1nc(N2CCC(CCO)CC2)c2cnn(C)c2n1 | 2.28
69 | CCCS(=O)(=O)N1CCC2(CCN(Cc3cccc(F)c3)C2=O)C1 (stereo not given) | 8.07
70 | O=C([C@@H]1CCO[C@@H]2CCN(Cc3ccsc3)C[C@@H]21)N1CCCC1 | -81.4
71 | Cc1ccccc1N1CCN(C(=O)Cc2ccc3c(c2)OCO3)CC1=O | 6.17
72 | Fc1ccc(CN2CCO[C@H]3[C@H](OCC4CC4)CC[C@@H]32)cc1 | -5.34
73 | CCN1CCCC1CNC(=O)Cc1c(-c2ccc(Cl)cc2)n[nH]c1C (stereo not given) | -5.4
74 | CN(CC(=O)N(C)C)Cc1ccc(C#N)cc1F | 6.56
75 | c1cnnc(NCC2CN(CCN3CCCCC3)CCO2)c1 (stereo not given) | -11.9
76 | COc1ccc(COCC(O)CNC(=O)c2ccc(C)c(F)c2)cc1 (stereo not given) | -0.584
77 | COc1ccccc1C(O)CNc1nccc(-c2ccc(C)nc2C)n1 (stereo not given) | 8.95
78 | OC(COCc1cccs1)CN1CCc2c(ncn2C2CC2)C1 (stereo not given) | -4.29
79 | CS(=O)(=O)NC[C@H]1OC[C@@H]2CN(Cc3cccnc3)CC[C@@H]21 | 12.7
80 | CSCC[C@@H](CO)Nc1ccc(-c2nc(C3CC3)no2)cn1 | 0.957
